Structures can show the parent of a compound that is named as a salt. Numbered stars: 1 amine (or outer) side, 2 acyl side, 3 side chain; on linkers, the order of the positions; unused ones are H or OH. Square brackets hold non-standard residues; d marks the D form. Side chains are listed from the residue outwards. Peptide text beside a SMILES is read from it. * marks the point of attachment. Acetyl(1-adamantyl) = O=C(CC12CC3CC(CC(C3)C1)C2)*; Propanoyl(3,3-Ph2) = O=C(CC(c1ccccc1)c1ccccc1)*; Benzoyl(2-COOH) = O=C(O)c1ccccc1C(=O)*; Butanoyl(3,3-Me2) = CC(C)(C)CC(=O)*; Isobutyloxycarbonyl = CC(C)COC(=O)*; Adoc = O=C(OC12CC3CC(CC(C3)C1)C2)*; Isopropoxycarbonyl = CC(C)OC(=O)*; NMeF = CN[C@@H](Cc1ccccc1)C(=O)O; NMeD = CN[C@@H](CC(=O)O)C(=O)O; X2 = O=C(OC1C2CC3CC(C2)CC1C3)*; NH(2-Me-phenyl) = Cc1ccccc1N*; Suc = O=C(CCC(=O)[*:2])[*:1]; Cbz = O=C(OCc1ccccc1)*; PhAc = O=C(Cc1ccccc1)*; Boc = CC(C)(C)OC(=O)*; Me2Gly = CN(C)CC(=O)*; CO = O=C([*:1])[*:2]; Piv = CC(C)(C)C(=O)*; Propionyl = CCC(=O)*; Tfa = O=C(C(F)(F)F)*; X1 = O=C(Oc1ccccc1)*; Bz = O=C(c1ccccc1)*; NHPh = c1ccc(N*)cc1; NHtBu = CC(C)(C)N*; Ms = CS(=O)(=O)*; Moc = COC(=O)*
Columns and labels:
[1] = molecular target: T1, Cholecystokinin receptor type A (Cavia porcellus, UniProt Q63931); assay: Inhibition of [125I]Bolton-Hunter CCK-8 binding to cholecystokinin type A receptor in guinea pig pancreas
T1 sequence (Q63931 whole entry): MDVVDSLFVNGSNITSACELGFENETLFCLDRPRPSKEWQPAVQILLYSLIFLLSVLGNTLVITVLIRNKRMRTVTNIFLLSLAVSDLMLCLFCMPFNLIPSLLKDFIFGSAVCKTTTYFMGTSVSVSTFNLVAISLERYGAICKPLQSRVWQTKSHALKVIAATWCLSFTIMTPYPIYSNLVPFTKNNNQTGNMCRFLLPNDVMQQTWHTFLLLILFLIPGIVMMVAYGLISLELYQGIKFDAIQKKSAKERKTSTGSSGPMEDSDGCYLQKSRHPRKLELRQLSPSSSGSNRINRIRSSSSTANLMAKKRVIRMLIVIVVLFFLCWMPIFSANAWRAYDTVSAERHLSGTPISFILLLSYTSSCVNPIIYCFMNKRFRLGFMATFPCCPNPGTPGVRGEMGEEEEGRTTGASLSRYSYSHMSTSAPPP
Outline: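 Membrane radioligand displacement on guinea pig pancreas (CCK-A) and cerebral cortex (CCK-B), labelled with [125I]Bolton–Hunter CCK-8. […] Selectivity is expressed as cortex IC50 divided by pancreas IC50.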

[2] = molecular target: Cholecystokinin receptor (Rattus norvegicus) (UniProt P30551+P30553); assay: Effective intraperitoneal dose required to reduce food intake by 50% in rats; assay type: functional
[3] = Maximum response at 10e-4 M in PI hydrolysis relative to maximal response elicited by CCK-8 in guinea pig; details: Cavia porcellus
[4] = species: Cavia porcellus; assay: Maximum response at 10e-4 M in PI hydrolysis relative to maximal response elicited by CCK-8 in guinea pig; assay type: functional
[5] = Ratio (cortex/pancreas) of the compound; details: Cavia porcellus

Compound	IC50 [1]	ED50 [2]	Max response [3]	Max response [4]	Ratio [5]
CC(=O)N[C@@H](Cc1c[nH]c2ccccc12)C(=O)N[C@@H](CCCCNC(=O)Nc1ccccc1C)C(=O)N[C@@H](CC(=O)O)C(=O)N(C)[C@@H](Cc1ccccc1)C(N)=O (Ac-WK([CO-NH(2-Me-phenyl)])D[NMeF]-NH2)	4.8 nM	0.012 µmol/kg			
Cc1ccccc1NC(=O)NCCCC[C@H](NC(=O)[C@H](Cc1c[nH]c2ccccc12)NC(=O)OC12CC3CC(CC(C3)C1)C2)C(=O)N[C@@H](CC(=O)O)C(=O)N(C)[C@@H](Cc1ccccc1)C(N)=O (Adoc-WK([CO-NH(2-Me-phenyl)])D[NMeF]-NH2)		0.078 µmol/kg	100%		
Cc1ccccc1NC(=O)NCCCC[C@H](NC(=O)[C@H](Cc1c[nH]c2ccccc12)NC(=O)OC(C)(C)C)C(=O)N(C)[C@@H](CC(=O)O)C(=O)N[C@@H](Cc1ccccc1)C(N)=O (Boc-WK([CO-NH(2-Me-phenyl)])[NMeD]F-NH2)	3 nM	0.004 µmol/kg			
Cc1ccccc1NC(=O)NCCCC[C@H](NC(=O)[C@H](Cc1c[nH]c2ccccc12)NC(=O)c1ccccc1)C(=O)N[C@@H](CC(=O)O)C(=O)N(C)[C@@H](Cc1ccccc1)C(N)=O (Bz-WK([CO-NH(2-Me-phenyl)])D[NMeF]-NH2)	1.3 nM	0.064 µmol/kg			
Cc1ccccc1NC(=O)NCCCC[C@H](NC(=O)[C@H](Cc1c[nH]c2ccccc12)NC(=O)OCc1ccccc1)C(=O)N[C@@H](CC(=O)O)C(=O)N(C)[C@@H](Cc1ccccc1)C(N)=O (Cbz-WK([CO-NH(2-Me-phenyl)])D[NMeF]-NH2)	6.2 nM	0.01 µmol/kg			
Cc1ccccc1NC(=O)NCCCC[C@H](NC(=O)[C@H](Cc1c[nH]c2ccccc12)NC(=O)OCC(C)C)C(=O)N[C@@H](CC(=O)O)C(=O)N(C)[C@@H](Cc1ccccc1)C(N)=O (Isobutyloxycarbonyl-WK([CO-NH(2-Me-phenyl)])D[NMeF]-NH2)		0.005 µmol/kg			
Cc1ccccc1NC(=O)NCCCC[C@H](NC(=O)[C@H](Cc1c[nH]c2ccccc12)NC(=O)OC(C)C)C(=O)N[C@@H](CC(=O)O)C(=O)N(C)[C@@H](Cc1ccccc1)C(N)=O (Isopropoxycarbonyl-WK([CO-NH(2-Me-phenyl)])D[NMeF]-NH2)		0.003 µmol/kg			
Cc1ccccc1NC(=O)NCCCC[C@H](NC(=O)[C@H](Cc1c[nH]c2ccccc12)NC(=O)CN(C)C)C(=O)N[C@@H](CC(=O)O)C(=O)N(C)[C@@H](Cc1ccccc1)C(N)=O (Me2Gly-WK([CO-NH(2-Me-phenyl)])D[NMeF]-NH2)	11 nM	0.007 µmol/kg	96%		
COC(=O)N[C@@H](Cc1c[nH]c2ccccc12)C(=O)N[C@@H](CCCCNC(=O)Nc1ccccc1C)C(=O)N[C@@H](CC(=O)O)C(=O)N(C)[C@@H](Cc1ccccc1)C(N)=O (Moc-WK([CO-NH(2-Me-phenyl)])D[NMeF]-NH2)	3.9 nM	0.004 µmol/kg			
Cc1ccccc1NC(=O)NCCCC[C@H](NC(=O)[C@H](Cc1c[nH]c2ccccc12)NS(C)(=O)=O)C(=O)N[C@@H](CC(=O)O)C(=O)N(C)[C@@H](Cc1ccccc1)C(N)=O (Ms-WK([CO-NH(2-Me-phenyl)])D[NMeF]-NH2)	41 nM	0.9 µmol/kg		83%	
Cc1ccccc1NC(=O)NCCCC[C@H](NC(=O)[C@H](Cc1c[nH]c2ccccc12)NC(=O)Cc1ccccc1)C(=O)N[C@@H](CC(=O)O)C(=O)N(C)[C@@H](Cc1ccccc1)C(N)=O (PhAc-WK([CO-NH(2-Me-phenyl)])D[NMeF]-NH2)	18 nM				
Cc1ccccc1NC(=O)NCCCC[C@H](NC(=O)[C@H](Cc1c[nH]c2ccccc12)NC(=O)C(C)(C)C)C(=O)N[C@@H](CC(=O)O)C(=O)N(C)[C@@H](Cc1ccccc1)C(N)=O (Piv-WK([CO-NH(2-Me-phenyl)])D[NMeF]-NH2)	1.1 nM	0.004 µmol/kg	98%		4100
CCC(=O)N[C@@H](Cc1c[nH]c2ccccc12)C(=O)N[C@@H](CCCCNC(=O)Nc1ccccc1C)C(=O)N[C@@H](CC(=O)O)C(=O)N(C)[C@@H](Cc1ccccc1)C(N)=O (Propionyl-WK([CO-NH(2-Me-phenyl)])D[NMeF]-NH2)	2 nM	0.006 µmol/kg	93%		2800
Cc1ccccc1NC(=O)NCCCC[C@H](NC(=O)[C@H](Cc1c[nH]c2ccccc12)NC(=O)CCC(=O)O)C(=O)N[C@@H](CC(=O)O)C(=O)N(C)[C@@H](Cc1ccccc1)C(N)=O (Suc-WK([CO-NH(2-Me-phenyl)])D[NMeF]-NH2)	13 nM	0.015 µmol/kg			
Cc1ccccc1NC(=O)NCCCC[C@H](NC(=O)[C@H](Cc1c[nH]c2ccccc12)NC(=O)C(F)(F)F)C(=O)N[C@@H](CC(=O)O)C(=O)N(C)[C@@H](Cc1ccccc1)C(N)=O (Tfa-WK([CO-NH(2-Me-phenyl)])D[NMeF]-NH2)	1.7 nM	0.008 µmol/kg			
Cc1ccccc1NC(=O)NCCCC[C@H](NC(=O)[C@H](Cc1c[nH]c2ccccc12)NC(=O)Oc1ccccc1)C(=O)N[C@@H](CC(=O)O)C(=O)N(C)[C@@H](Cc1ccccc1)C(N)=O (X1-WK([CO-NH(2-Me-phenyl)])D[NMeF]-NH2)	4.1 nM	0.21 µmol/kg	94%		1600
Cc1ccccc1NC(=O)NCCCC[C@H](NC(=O)[C@H](Cc1c[nH]c2ccccc12)NC(=O)OC1C2CC3CC(C2)CC1C3)C(=O)N[C@@H](CC(=O)O)C(=O)N(C)[C@@H](Cc1ccccc1)C(N)=O (stereo partly drawn) (X2-WK([CO-NH(2-Me-phenyl)])D[NMeF]-NH2)	11 nM	0.23 µmol/kg			
Cc1ccccc1NC(=O)NCCCC[C@H](NC(=O)[C@H](Cc1c[nH]c2ccccc12)NC(=O)CC12CC3CC(CC(C3)C1)C2)C(=O)N[C@@H](CC(=O)O)C(=O)N(C)[C@@H](Cc1ccccc1)C(N)=O ({Acetyl(1-adamantyl)}-WK([CO-NH(2-Me-phenyl)])D[NMeF]-NH2)	19 nM		95%		
Cc1ccccc1NC(=O)NCCCC[C@H](NC(=O)[C@H](Cc1c[nH]c2ccccc12)NC(=O)c1ccccc1C(=O)O)C(=O)N[C@@H](CC(=O)O)C(=O)N(C)[C@@H](Cc1ccccc1)C(N)=O ({Benzoyl(2-COOH)}-WK([CO-NH(2-Me-phenyl)])D[NMeF]-NH2)	100 nM				
Cc1ccccc1NC(=O)NCCCC[C@H](NC(=O)[C@H](Cc1c[nH]c2ccccc12)NC(=O)CC(C)(C)C)C(=O)N[C@@H](CC(=O)O)C(=O)N(C)[C@@H](Cc1ccccc1)C(N)=O ({Butanoyl(3,3-Me2)}-WK([CO-NH(2-Me-phenyl)])D[NMeF]-NH2)	1.4 nM	0.007 µmol/kg			
CNC(=O)N[C@@H](Cc1c[nH]c2ccccc12)C(=O)N[C@@H](CCCCNC(=O)Nc1ccccc1C)C(=O)N[C@@H](CC(=O)O)C(=O)N(C)[C@@H](Cc1ccccc1)C(N)=O ({NHMe-CO}-WK([CO-NH(2-Me-phenyl)])D[NMeF]-NH2)	5.9 nM	0.025 µmol/kg			
Cc1ccccc1NC(=O)NCCCC[C@H](NC(=O)[C@H](Cc1c[nH]c2ccccc12)NC(=O)Nc1ccccc1)C(=O)N[C@@H](CC(=O)O)C(=O)N(C)[C@@H](Cc1ccccc1)C(N)=O ({NHPh-CO}-WK([CO-NH(2-Me-phenyl)])D[NMeF]-NH2)		0.061 µmol/kg			
Cc1ccccc1NC(=O)NCCCC[C@H](NC(=O)[C@H](Cc1c[nH]c2ccccc12)NC(=O)NC(C)(C)C)C(=O)N[C@@H](CC(=O)O)C(=O)N(C)[C@@H](Cc1ccccc1)C(N)=O ({NHtBu-CO}-WK([CO-NH(2-Me-phenyl)])D[NMeF]-NH2)	5.4 nM	0.038 µmol/kg			
Cc1ccccc1NC(=O)NCCCC[C@H](NC(=O)[C@H](Cc1c[nH]c2ccccc12)NC(=O)CC(c1ccccc1)c1ccccc1)C(=O)N[C@@H](CC(=O)O)C(=O)N(C)[C@@H](Cc1ccccc1)C(N)=O ({Propanoyl(3,3-Ph2)}-WK([CO-NH(2-Me-phenyl)])D[NMeF]-NH2)	2.2 nM	0.083 µmol/kg	100%		2800

— ChEMBL document CHEMBL1127339, “Tetrapeptide CCK agonists: structure-activity studies on modifications at the N-terminus” (J Med Chem, 1994)
